Results published in paper PMC6771261 (Journal of natural products, 2019).

Assays:
HRECs = assay: Matrigel based tube formation assay; format: cell-based, human; details: HRECs on Matrigel, 8 hours, different concentrations
Procedure, shortened: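 HRECs (passage 5–8) in EGM-2 were seeded at 15,000 cells per well onto Matrigel-coated wells, with DMSO vehicle or a range of test compound concentrations. A known antiangiogenic homoisoflavonoid served as positive control. After 8 h, wells were imaged and tube length was quantified by image analysis. Mean ± SEM, n=3–6 wells, duplicate experiments; one-way ANOVA with Dunnett's post hoc test vs DMSO.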

[1] = tested on: HUVECs (human umbilical vein endothelial cells); details: read-out: GI50 (HUVEC); as reported; cited from earlier work
[2] = tested on: 92–1 uveal melanoma cells; details: read-out: GI50 (92–1); as reported; cited from earlier work
Y79 retinoblastoma cells = details: read-out: GI50 (Y79); as reported; cited from earlier work
[3] = tested on: HRECs (human retinal microvascular endothelial cells); details: read-out: GI50 (HREC); as reported; cited from earlier work

SMILES	ability of HRECs to form tubes (tubule length compared to DMSO control) (HRECs)	GI50 [1] [µM]	GI50 [2] [µM]	GI50 (Y79 retinoblastoma cells) [µM]	GI50 [3] [µM]
COc1ccc(C[C@@H]2COc3cc(OC)c(OC)c(OC)c3C2=O)cc1O [Compound 45, 5,6,7-trimethoxy-3(R)-(3ʹhydroxy-4ʹ-methoxybenzyl)-4-chromanone]	effective				
COc1ccc(/C=C2\COc3cc(OC)c(OC)c(O)c3C2=O)cc1O [Compound 48, (E)-5-hydroxy-6,7-trimethoxy-3-(3ʹhydroxy-4ʹ-methoxybenzylidene)-4-chromanone]	effective				
CCOc1ccc(C(=O)/C=C/c2ccc(OC)c(OC)c2)c(O)c1C [Compound 50, (E)-3-(3,4-dimethoxylphenyl)-1-(4-ethoxy-2-hydroxy-3-methyl-phenyl)prop-2-en-1-one]	effective				
COc1ccc(CC2COc3cc(O)c(OC)c(O)c3C2=O)cc1O (stereo not shown) [cremastranone]		0.38	48	9.8	0.22
